# The source made the active and inactive calls. The calls are words filed in the database; no cut-off is given here.
# Key:
# HepG2 [1] = assay: Induction of apoptosis in human HepG2 cells assessed as increase in cleaved-caspase 3 protein expression at 1 to 4 uM after 24 hrs by Western blot analysis; assay type: functional, cell-based; settings: dose 1-4 µM
# Procedure, shortened: (§1)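 HepG2 cells lysed in RIPA on ice for 20 min; protein measured by BCA. Lysates run on 10% SDS-PAGE and transferred to PVDF. Membranes blocked in 5% nonfat milk/TBST for 2 h, incubated with primary antibodies overnight at 4 °C, then HRP secondary antibody; bands detected by ECL.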
# HepG2 [2] = assay: Induction of cell death in human HepG2 cells at 3 uM after 12 hrs in presence of Nec-1 by MTT assay; assay type: functional, cell-based
# Procedure, shortened: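 HepG2 cells pretreated with Nec-1 (30 μM) for 2 h, then given 3 μM. Viability measured by MTT with absorbance read at 570 nm.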
# PC-3 [3] = assay: Antiproliferative activity against human PC-3 cells assessed as reduction in cell viability after 48 hrs by MTT assay; assay type: functional, cell-based; settings: PC-3, 48 h
# Procedure, shortened: (§2)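 Cell lines grown at 37 °C in 5% CO2: A2780, A549, HL7702 and PC3 in RPMI 1640; HT29 in McCoy's 5A; HepG2 and PANC-1 in DMEM; all media with 10% FBS and penicillin/streptomycin. Cells seeded and left overnight, then exposed to compound for 48 h. MTT (5 mg/mL solution) added for 4 h at 37 °C, formazan dissolved in DMSO, absorbance read at 570 nm. IC50 taken from viability; run in triplicate.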
# HepG2 [4] = assay: Induction of apoptosis in human HepG2 cells assessed as late apoptotic cells at 2 uM after 24 hrs by annexin V/propidium iodide staining based flow cytometric analysis (reference value: 3.22%); assay type: functional
# HepG2 [5] = assay: Induction of apoptosis in human HepG2 cells assessed as increase in cleaved-PARP protein expression at 1 to 4 uM after 24 hrs by Western blot analysis; assay type: functional, cell-based; settings: dose 1-4 µM; procedure, shortened: as §1
# HepG2 [6] = assay: Antiproliferative activity against human HepG2 cells assessed as reduction in cell viability after 48 hrs by MTT assay; assay type: functional, cell-based; settings: HepG2, 48 h; procedure, shortened: as §2
# HepG2 [7] = assay: Induction of mitochondrial dysfunction in human HepG2 cells assessed as decrease in mitochondrial membrane […] at 1 to 4 uM after 24 hrs by JC-1 staining based flow cytometric analysis; assay type: functional, cell-based; settings: dose 1-4 µM
# Procedure, shortened: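 HepG2 cells in 6-well plates treated for 24 h at 37 °C, then trypsinized. Stained with JC-1 at a final 2.5 μg/mL for 30 min, washed three times, resuspended in PBS and read by flow cytometry.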
# HepG2 [8] = assay: Induction of morphological changes in human HepG2 cells assessed as accumulation of vacuoles at 3 uM after 24 hrs in presence of Nec-1 by microscopic method; assay type: functional, cell-based
# Procedure, shortened: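 HepG2 cells pretreated with necrostatin-1 (30 μM, 2 h), then exposed to 3 μM compound. Vacuoles imaged by optical microscopy after 24 h.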
# HepG2 [9] = assay: Induction of cell death in human HepG2 cells at 3 uM after 24 hrs in presence of CQ by MTT assay; assay type: functional, cell-based
# Procedure, shortened: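 HepG2 cells given 3 μM for 24 h together with CQ (10 μM) or 3-MA (1 mM). Viability measured by MTT with absorbance read at 570 nm.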
# HepG2 [10] = assay: Induction of apoptosis in human HepG2 cells assessed as viable cells at 2 uM after 24 hrs by annexin V/propidium iodide staining based flow cytometric analysis (reference value: 95.3%); assay type: functional; settings: read-out: Activity
# HepG2 [11] = assay: Potency index, ratio of HN IC50 to test compound IC50 for antiproliferative activity against human HepG2 cells; assay type: functional
# Procedure, shortened: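 MTT assay after 48 h drug exposure. Cells seeded overnight, MTT (5 mg/mL stock) added for 4 h at 37 °C, formazan dissolved in DMSO, absorbance read at 570 nm. IC50 taken from viability, repeated in triplicate, and the IC50 ratio calculated.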
# HepG2 [12] = assay: Induction of apoptosis in human HepG2 cells assessed as late apoptotic cells at 1 uM after 24 hrs by annexin V/propidium iodide staining based flow cytometric analysis (reference value: 3.22%); assay type: functional
# PANC-1 = assay: Induction of morphological changes in human PANC-1 cells assessed as accumulation of cytoplasmic vacuoles at 4 uM after 24 hrs by optical microscopic method; assay type: functional, cell-based
# Procedure, shortened: (§3)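 Cells grown at 37 °C, 5% CO2 in media with 10% FBS and penicillin/streptomycin, then treated with compound. Cytoplasmic vacuoles judged by optical microscopy. Time course at 4 μM, or 10 h exposure across increasing concentrations.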
# PC-3 [13] = assay: Induction of morphological changes in human PC3 cells assessed as accumulation of cytoplasmic vacuoles at 4 uM after 24 hrs by optical microscopic method; assay type: functional, cell-based; procedure, shortened: as §3
# HepG2 [14] = assay: Induction of apoptosis in human HepG2 cells assessed as viable cells at 1 uM after 24 hrs by annexin V/propidium iodide staining based flow cytometric analysis (reference value: 95.3%); assay type: functional; settings: read-out: Activity
# HepG2 [15] = assay: Induction of apoptosis in human HepG2 cells assessed as early apoptotic cells at 1 uM after 24 hrs by annexin V/propidium iodide staining based flow cytometric analysis (reference value: 1.29%); assay type: functional
# HepG2 [16] = assay: Induction of autophagy in human HepG2 cells assessed as effect on P62 protein expression at 3 uM after 24 hrs by Western blot analysis; assay type: functional, cell-based; procedure, shortened: as §1
# HepG2 [17] = assay: Induction of mitochondrial dysfunction in human HepG2 cells assessed as […] at 1 to 4 uM after 24 hrs by JC-1 staining based flow cytometric analysis; assay type: functional, cell-based; settings: dose 1-4 µM
# HepG2 [18] = assay: Induction of ROS generation in human HepG2 cells at 2 uM measured up to 24 hrs by DCFH-DA staining based flow cytometric analysis; assay type: functional, cell-based; settings: time hrs <=24
# Procedure, shortened: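 HepG2 cells treated for the stated time, then loaded with 10 μM DCFH-DA in FBS-free medium for 30 min in the dark. Washed twice with PBS, trypsinized, pelleted at 1200 rpm for 5 min, resuspended in PBS and read by flow cytometry. Kit Rosup reagent served as positive agent.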
# [19] = Ratio of HN drug uptake to test compound drug uptake in human HepG2 cells at 5 uM after 12 hrs by HPLC analysis; assay type: ADME, cell-based; settings: hepg2, 12 h
# Procedure, shortened: (§4)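 HepG2 cells treated with 5 μM compound or honokiol for 12 h. Mitochondria isolated with a kit by centrifugation at 600g then 11000g, 4 °C, 10 min each. Whole-cell and mitochondrial drug measured by HPLC on a C18 column, methanol-0.1% acetic acid (80:20), at 265 nm (derivative) and 210 nm (honokiol). Run thrice.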
# [20] = Ratio of HN drug uptake to test compound drug uptake in human HepG2 cells mitochondria at 5 uM after 12 hrs by HPLC analysis; assay type: ADME; settings: hepg2, 12 h; procedure, shortened: as §4
# HepG2 [21] = assay: Antitumour activity against human HepG2 cells xenografted in AB zebrafish assessed as inhibition of cell growth at 0.8 to 2.4 uM after 48 hrs by cell tracker CM-Dil based laser confocal microscopic method; assay type: functional; settings: dose 0.8-2.4 µM
# Procedure, shortened: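 Wild-type AB zebrafish embryos raised at 28 °C in embryo medium (5.0 mM NaCl, 0.17 mM KCl, 0.4 mM CaCl2, 0.16 mM MgSO4). HepG2 cells labelled with CM-DiI, microinjected into 2-day-old larvae. At 4 h post-injection, larvae with the same injection spot were grouped (about 15–20 per group, three wells each). Exposed to 0.8, 1.6 or 2.4 μM in the water for 48 h; doxorubicin 1.0 μM as reference. Tumour fluorescence intensity measured by confocal microscopy.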
smiles,measurement,setting,value
C=CCc1ccc(O)c(-c2ccc(OCCCCCc3c4[n+](cc5c(OC)c(OC)ccc35)CCc3cc5c(cc3-4)OCO5)c(CC=C)c2)c1.[I-],Activity,HepG2 [1],Active
same,Activity,HepG2 [2],Active
same,IC50,PC-3 [3],2250 nM
same,Activity,HepG2 [4],3.51%
same,Activity,HepG2 [5],Active
same,IC50,HepG2 [6],1630 nM
same,Activity,HepG2 [7],Active
same,Activity,HepG2 [8],Active
same,Activity,HepG2 [9],Active
same,viability at 2 µM,HepG2 [10],93.3%
same,Ratio IC50,HepG2 [11],14.6
same,Activity,HepG2 [12],3.21%
same,Activity,PANC-1,Active
same,Activity,PC-3 [13],Active
same,viability at 1 µM,HepG2 [14],93.3%
same,Activity,HepG2 [15],3.27%
same,Activity,HepG2 [16],inactive
same,Activity,HepG2 [17],Active
same,Activity,HepG2 [18],Active
same,Ratio,[19],2.5
same,Ratio,[20],3.7
same,growth inhibition (GI),HepG2 [21],Active
